Data published in PubChem BioAssay.
Activity calls are given as the source filed them.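 The calls were made as follows, unless noted: active = inhibition of the reporter signal at or above 50%; inactive = inhibition below 50%.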

What was measured:
[1] = inhibitors of TNFa-induced NFkB p65 translocation, primary screen, imaging, HUVEC, MLSMR starter and 10KST1 sets (AID 438;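 active = inhibition above 20% together with a positive visual image hit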;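 also: compound added about 3h40 before a 20 min TNFalpha stimulation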;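 as to inhibition: signal is the nuclear over cytoplasmic p65 intensity ratio per well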); conditions: HUVEC TNFa-induced p65 nuclear translocation; cell count: measured here: nuclei count (cytotoxicity indicator), at 2.08 µM; inhibition: at 2 µM, stronger effect = higher value, 0% TNFa-plus-vehicle, 100% no-TNFa wells
[2] = reduction of polyQ htt aggregates in cells – imaging, exon1htt(103Q)mCFP cells, high-content imaging, primary screen (AID 483;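 active = visual image review flags a hit and inhibition of aggregation exceeds 20%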;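 also: compound exposure lasted 3 days before fixation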;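 as to nuclei count: percent of the per-plate median nuclei count of sample wells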); conditions: exon1htt(103Q)mCFP cell line, aggregate imaging, at 2 µM; inhibition of aggregation: stronger effect = higher value; nuclei count: measured here: cell count, toxicity
[3] = endothelial E-selectin expression blockers – imaging, HUVEC, immunofluorescence, MLSMR starter and 10KST1 sets, primary screen (AID 487;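 active = visually confirmed hit in the image check and inhibition above 20%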;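 as to inhibition: signal is fraction of cell area covered by stained E-selectin grains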;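 as to nuclei count: 100% = median nuclei count of all wells on the same plate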); conditions: HUVEC TNFalpha-induced E-selectin immunofluorescence imaging, at 2 µM; inhibition: stronger effect = higher value; nuclei count: measured here: cell number, toxicity
[4] = target: Voltage-gated potassium channel subunit beta-2 (Rattus norvegicus) (UniProt P62483); experiment: inhibitors of rat Kvbeta2 reductase activity – biochemical, NADPH fluorescence, primary screen (AID 622;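 active = fluorescence slope higher than the sample average by over 3 SD, cut at about -0.22 in these data, passing the limit was not always enough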;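 also: slope of raw intensity against log time taken from 70 to 1610 s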); conditions: recombinant KvBeta, 4-cyanobenzaldehyde reduction, at 10 µM, stronger effect = higher value
[5] = target: Voltage-gated potassium channel subunit beta-2 (Rattus norvegicus) (UniProt P62483); experiment: enhancers of rat Kvbeta2 NADPH turnover – biochemical, NADPH fluorescence, primary screen (AID 623;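 active = NADPH fluorescence slope more negative than the mean of all samples by about 3 SD, 99.7% confidence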;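 also: fluorescence intensity change per second fitted from 20 to 320 s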); conditions: Recombinant KvBeta, NADPH fluorescence decrease slope, 10 min; at 10 µM; stronger effect = lower value
[6] = target: Muscarinic acetylcholine receptor M4 (Homo sapiens) (UniProt P08173); experiment: M4-linked GIRK flux change, two-sided – cell-based, HEK293 M4/GIRK, thallium flux, BTC-AM, M4 allosteric agonist project, primary screen (AID 625;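 active = fluorescence slope after compound addition differing from the mean of all tested samples at 99.7% confidence, mostly higher but some lower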;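 also: thallium influx through GIRK channels coupled to M4 in HEK293 cells with BTC-AM dye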); conditions: at 10 µM, actives lie on both sides
Outline: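 Assay system: HEK293 cells with M4 receptor and GIRK channels / Controls: carbachol and DMSO controls / Schedule: 1 h dye loading, 2 min kinetic read / Technique: kinetic fluorescence with BTC-AM dye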

[7] = blockers of RIG-like receptor reporter activation – cell-based, Sendai virus stimulus, luciferase, 10K MLSCN set, TLR/RLR signaling modifier project, primary screen (AID 602276;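 active = inhibition at or above 50% at 10 µM; inactive = inhibition below 50%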;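 also: firefly luciferase from ISG56 promoter only with Renilla not read in this screen; 0% = Sendai virus plus DMSO and 100% = medium plus DMSO without virus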); conditions: HEK293 RL24 IRF3 luciferase reporter, at 10 µM, stronger effect = higher value
[8] = TLR3 IRF3 reporter activation blockers – cell-based, poly I:C stimulus, luciferase, 10K MLSCN set, primary screen (AID 602277); conditions: HEK293-TLR3 RL24 IRF3 luciferase reporter, at 10 µM, stronger effect = higher value

Muscarinic acetylcholine receptor M4 (Homo sapiens), sequence (P08173 whole entry, looked up): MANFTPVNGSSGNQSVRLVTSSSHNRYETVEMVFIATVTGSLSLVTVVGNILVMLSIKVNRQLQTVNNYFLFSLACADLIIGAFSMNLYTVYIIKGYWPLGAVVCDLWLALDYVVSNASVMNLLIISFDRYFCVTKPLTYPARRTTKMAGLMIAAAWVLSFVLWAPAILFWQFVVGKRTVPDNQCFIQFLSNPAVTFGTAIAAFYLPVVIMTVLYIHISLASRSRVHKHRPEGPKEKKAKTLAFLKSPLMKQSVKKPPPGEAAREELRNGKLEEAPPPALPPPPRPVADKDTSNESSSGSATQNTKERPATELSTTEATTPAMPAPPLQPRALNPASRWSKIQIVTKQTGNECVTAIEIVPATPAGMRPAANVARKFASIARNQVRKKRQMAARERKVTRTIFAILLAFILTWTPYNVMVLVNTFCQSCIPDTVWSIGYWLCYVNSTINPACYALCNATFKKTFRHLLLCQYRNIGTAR
Voltage-gated potassium channel subunit beta-2 (Rattus norvegicus), sequence (P62483 whole entry, looked up): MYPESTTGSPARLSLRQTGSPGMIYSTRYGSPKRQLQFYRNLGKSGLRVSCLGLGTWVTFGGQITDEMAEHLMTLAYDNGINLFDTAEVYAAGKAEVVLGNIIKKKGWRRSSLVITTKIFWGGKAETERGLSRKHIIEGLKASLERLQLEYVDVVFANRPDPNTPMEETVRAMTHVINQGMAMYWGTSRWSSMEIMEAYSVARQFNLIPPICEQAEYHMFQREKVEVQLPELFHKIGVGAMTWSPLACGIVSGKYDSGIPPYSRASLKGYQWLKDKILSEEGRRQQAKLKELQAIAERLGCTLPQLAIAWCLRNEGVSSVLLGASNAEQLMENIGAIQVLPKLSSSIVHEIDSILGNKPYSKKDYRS

Row | Compound | cell count [1] | inhibition [1] | inhibition of aggregation [2] | nuclei count [2] | inhibition [3] | nuclei count [3] | fluorescence slope [4] | NADPH fluorescence slope [5] | fluorescence slope [6] | inhibition [7] | inhibition [8]
1 | CC(=O)Nc1ccc(NC2=CC(=O)CC(C)(C)C2)cc1 | 424 | 1% (inactive) | 14% (inactive) | 107% | -60% (inactive) | 119% | -0.541 (inactive) | -5.8e-05 (inactive) | 0.00709 (inactive) | 18.6% (inactive) | 17.5% (inactive)
2 | Nc1nc(-c2ccc(Cl)cc2)cc(C(F)(F)F)n1 | 439 | 2.1% (inactive) | 4.9% (inactive) | 103% | -16.4% (inactive) | 109% | -0.582 (inactive) | -1.9e-07 (inactive) | 0.00927 (inactive) | 1.69% (inactive) | -12.7% (inactive)
3 | CC(=O)Nc1ccc(Oc2cc(C#N)c(C#N)cc2N2CCCCCC2)cc1 | 305 | -7.7% (inactive) | -9.6% (inactive) | 91.5% | -62.5% (inactive) | 127% | -0.377 (inactive) | 2.3e-05 (inactive) | 0.00486 (inactive) | 13.8% (inactive) | 21.8% (inactive)
4 | Clc1ccccc1OCc1nn2c(-c3ccncc3)nnc2s1 | 352 | 2.6% (inactive) | 35.5% (inactive) | 91.1% | -23.5% (inactive) | 118% | -0.298 (inactive) | -6.4e-05 (inactive) | 0.00567 (inactive) | 8.19% (inactive) | -3.24% (inactive)
5 | O=S(=O)(NCCc1csc(-c2ccccc2)n1)c1ccc2c(c1)OCCO2 | 363 | -13.3% (inactive) | 2.9% (inactive) | 108% | 29.5% (inactive) | 76.2% | -0.622 (inactive) | 1e-06 (inactive) | 0.00312 (inactive) | 14.6% (inactive) | 9.91% (inactive)
6 | CC1=C(C#N)C(c2ccoc2)C(C(=O)OCc2ccccc2)=C(N)S1 (stereo not drawn) | 482 | 1% (inactive) | -13.3% (inactive) | 84.8% | -90% (inactive) | 102% | -0.524 (inactive) | -0.000129 (inactive) | 0.0045 (inactive) | 9.67% (inactive) | 11.7% (inactive)
7 | O=C(OCc1nnc(-c2ccccc2)o1)C1=COCCO1 | 462 | 0% (inactive) | 5.5% (inactive) | 71.7% | -58.4% (inactive) | 110% | -0.432 (inactive) | -1.1e-05 (inactive) | 0.00605 (inactive) | -2.24% (inactive) | -6.55% (inactive)
8 | O=C(Cn1nc(C(F)(F)F)c2c1CCCC2)NCCN1CCOCC1 | 584 | -6.8% (inactive) | -26.7% (inactive) | 103% | -8.6% (inactive) | 93.4% | -0.516 (inactive) | -0.00011 (inactive) | 0.00274 (inactive) | 17.5% (inactive) | 25.2% (inactive)
9 | CCCSC1=C(C#N)C(c2ccccc2OCC)CC(=O)N1 (stereo not drawn) | 443 | 0.5% (inactive) | 0.2% (inactive) | 111% | 9.8% (inactive) | 95% | -0.454 (inactive) | -2.4e-05 (inactive) | 0.00486 (inactive) | 17.2% (inactive) | 17.7% (inactive)
10 | Cc1ccc(S(=O)(=O)N(C)Cc2cc3ccccc3[nH]c2=O)cc1 | 544 | -5% (inactive) | 12.8% (inactive) | 99.8% | 29.4% (inactive) | 104% | -0.52 (inactive) | -0.000101 (inactive) | 0.00517 (inactive) | 8.78% (inactive) | 70.5% (active)
11 | COC(=O)C(C)Oc1ccc2c3c(c(=O)oc2c1)CCCCC3 (stereo not drawn) | 648 | -7.8% (inactive) | -24.4% (inactive) | 106% | -170% (inactive) | 103% | -0.496 (inactive) | -1.7e-05 (inactive) | 0.00349 (inactive) | 9.54% (inactive) | 12.4% (inactive)
12 | COc1cccc(OC)c1C(=O)N1CCOCC1 | 505 | -7.7% (inactive) | 7.2% (inactive) | 103% | -105% (inactive) | 126% | -0.536 (inactive) | -3.1e-05 (inactive) | 0.00602 (inactive) | 17.5% (inactive) | 25.3% (inactive)
13 | CCN(CC)C(=O)c1ccc(NS(=O)(=O)c2ccccc2)cc1 | 444 | 0.9% (inactive) | -9.8% (inactive) | 112% | -22.4% (inactive) | 117% | -0.478 (inactive) | -0.000282 (inactive) | 0.0035 (inactive) | -7.99% (inactive) | -12.2% (inactive)
14 | O=C1CCC(=O)N1OCCCCOc1ccccc1 | 692 | 3.7% (inactive) | -1.2% (inactive) | 105% | 7.8% (inactive) | 106% | -0.421 (inactive) | 3.2e-05 (inactive) | 0.00701 (inactive) | 15.8% (inactive) | 18% (inactive)
15 | COc1ccccc1C(=O)Nc1c2c(nn1-c1cccc(C)c1C)CS(=O)(=O)C2 | 335 | -6.6% (inactive) | -7% (inactive) | 79.5% | -51.3% (inactive) | 106% | -0.492 (inactive) | -4.5e-06 (inactive) | 0.00519 (inactive) | 14.2% (inactive) | 19.1% (inactive)
16 | CC1Cc2ccccc2N1C(=O)Cc1cccs1 (stereo not drawn) | 275 | -3.1% (inactive) | 33.8% (inactive) | 74.7% | 18.4% (inactive) | 93.7% | -0.504 (inactive) | -3.6e-05 (inactive) | 0.00407 (inactive) | 7.14% (inactive) | -1.13% (inactive)
17 | Cc1sc2ncnc(OCC(=O)N3CCN(S(=O)(=O)c4ccc(Cl)cc4)CC3)c2c1C | 682 | -9.4% (inactive) | -30.8% (inactive) | 122% | -50.8% (inactive) | 124% | -0.612 (inactive) | -4.9e-06 (inactive) | 0.00511 (inactive) | -76.1% (inactive) | 98.9% (active)
18 | COC(=O)c1onc(C(=O)c2ccccc2)c1C(=O)OC | 405 | 2.7% (inactive) | -4.5% (inactive) | 103% | -67.9% (inactive) | 114% | -0.568 (inactive) | -4.3e-05 (inactive) | 0.00647 (inactive) | 16.3% (inactive) | 12.9% (inactive)
19 | O=C(CNS(=O)(=O)c1ccc(Br)s1)N1CCN(c2ncccn2)CC1 | 352 | 2.7% (inactive) | 13.7% (inactive) | 101% | -48.3% (inactive) | 86.3% | -0.532 (inactive) | -0.000106 (inactive) | 0.00447 (inactive) | -5.84% (inactive) | -10.7% (inactive)
20 | Cc1ccc(NC(=O)CSc2nnc(CCCCCNC(=O)OC(C)(C)C)o2)c(C)c1 | 630 | -9.5% (inactive) | 28.5% (inactive) | 94.7% | -28.9% (inactive) | 102% | -0.546 (inactive) | -4e-05 (inactive) | 0.00541 (inactive) | 14.7% (inactive) | 12.1% (inactive)
21 | CCOC(=O)CNC(=O)c1c(C)nn(-c2ccccc2)c1Cl | 389 | 1.9% (inactive) | 0.1% (inactive) | 56.2% | -152% (inactive) | 127% | -0.571 (inactive) | -5.1e-06 (inactive) | 0.00495 (inactive) | -45.3% (inactive) | 99.2% (active)
22 | O=C(O)c1cc(/C=N\O)ccc1OCc1ccccc1 | 697 | -6.9% (inactive) | 2.9% (inactive) | 112% | -30.9% (inactive) | 104% | -0.545 (inactive) | -1.3e-05 (inactive) | 0.007 (inactive) | -0.244% (inactive) | 11.6% (inactive)
23 | CCC(=O)c1ccc(OCC(=O)N2CCc3cc(OC)c(OC)cc3C2)cc1 | 369 | 10.8% (inactive) | 17.3% (inactive) | 91.3% | 25.9% (inactive) | 99.5% | -0.577 (inactive) | -4.3e-05 (inactive) | 0.00901 (inactive) | 3.27% (inactive) | 12.3% (inactive)
24 | Cc1ccc(NC2=NC(c3ccccc3)n3c(nc(C)cc3=O)N2)cc1 (stereo not drawn) | 568 | -5.6% (inactive) | -4.2% (inactive) | 89.6% | -13% (inactive) | 90.9% | -0.529 (inactive) | 3.4e-05 (inactive) | 0.00472 (inactive) | 14.2% (inactive) | 19.7% (inactive)
25 | COc1ccccc1-c1nnc2sc(-c3ccc(N(C)C)cc3)nn12 | 695 | -11.2% (inactive) | -34.9% (inactive) | 1.9% | -217% (inactive) | 107% | -0.517 (inactive) | 1.2e-05 (inactive) | 0.00532 (inactive) | 37.1% (inactive) | 87.1% (active)
26 | CC1=CC=CC2=NC(=O)CC(C)(C(=O)N(CC(=O)NC(C)C)C3CCCC3)N12 (stereo not drawn) | 668 | -4.9% (inactive) | -31.9% (inactive) | 107% | 71.9% (active) | 102% | -0.405 (inactive) | 6.3e-05 (inactive) | 0.00619 (inactive) | 4.96% (inactive) | 6.2% (inactive)
27 | O=C(COc1ccccc1Cl)N1CCCC1 | 236 | 11.7% (inactive) | -1.6% (inactive) | 83.7% | -66.3% (inactive) | 152% | -0.528 (inactive) | 2.9e-05 (inactive) | 0.00495 (inactive) | -16% (inactive) | -18.4% (inactive)
28 | COc1ccccc1S(=O)(=O)n1cc(Cc2ccccc2)c(N)n1 | 341 | -21.8% (inactive) | 0.9% (inactive) | 89% | -28.1% (inactive) | 114% | -0.493 (inactive) | -1.1e-05 (inactive) | 0.0055 (inactive) | 3.66% (inactive) | 31.1% (inactive)
